A short description of series [1]: Cytotoxicity against human SH-SY5Y cells assessed as reduction in cell viability incubated for 24 hrs by propidium iodide staining based fluorescence analysis. As to conditions: read-out: LD50. It counts as toxicity.
The target in series [2] is Cholinesterase (Homo sapiens) (UniProt P06276). Kind of series: Inhibition of human recombinant BChE at 100 uM using butyrylthiocholine iodide as substrate preincubated for 20 mins followed by substrate addition and measured every 240 sec by Ellman's method relative to control. (In general: In Ellman's method for cholinesterases, released thiocholine reacts with DTNB.)

Series [3] relates to Mus musculus. Kind of series: Antialzheimer activity against SAMP8 mouse assessed as reduction in tau phosphorylation ar Ser396 residue at 2 mg/kg, po measured after 4 weeks by Western blot analysis. It counts as functional, organism-based. The method in brief: (§1)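 SAMP8 mice received oral dosing daily for 4 weeks at 2 mg kg⁻¹ day⁻¹, with vehicle-treated SAMP8 mice as controls. Hippocampal protein levels were expressed relative to the SAMP8 control group, set to 100%; for tau this is the p-Tau (Ser396 and Ser404) ratio. Values are mean ± SEM, tested against control.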

The test system of series [4] is Mus musculus. Briefly: Antineuroinflammatory activity in SAMP8 mouse assessed as decrease in IL-6 gene expression hippocampus tissue at 2 mg/kg, po measured after 4 weeks by RT-PCR analysis. It counts as functional, organism-based. The essentials:
(§2)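 Hippocampal gene expression was measured by real-time PCR in SAMP8 mice after daily oral treatment for 4 weeks (2 mg kg⁻¹ day⁻¹), compared with vehicle-treated SAMP8 controls. Values are mean ± SEM.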

Series [5] relates to Mus musculus. Briefly: Antialzheimer activity against SAMP8 mouse assessed as decrease in hippocampal sAPPbeta levels at 2 mg/kg, po measured after 4 weeks by Western blot analysis. In kind it is functional, organism-based. The essentials:
as §1
(In general: A western blot detects proteins with antibodies after separation by electrophoresis.)

Series [6] concerns Mus musculus. Kind of series: Antineuroinflammatory activity in SAMP8 mouse assessed as decrease in NFkappaB protein expression hippocampus tissue at 2 mg/kg, po measured after 4 weeks by Western blot analysis. In kind it is functional, organism-based. The essentials:
as §1

The test system of series [7] is Mus musculus. Briefly: Antineuroinflammatory activity in SAMP8 mouse assessed as decrease in IL-1beta gene expression hippocampus tissue at 2 mg/kg, po measured after 4 weeks by RT-PCR analysis. In kind it is functional, organism-based. The essentials:
as §2

Series [8] relates to Mus musculus. Briefly: Antineuroinflammatory activity in SAMP8 mouse assessed as decrease in Gfap gene expression hippocampus tissue at 2 mg/kg, po measured after 4 weeks by RT-PCR analysis. In kind it is functional, organism-based. The method in brief:
as §2

Series [9] concerns Mus musculus. Briefly: Cognitive enhancing effect in SAMP8 mouse assessed as improvement of short term memory by measuring discrimination index at 2 mg/kg, po administered for 4 weeks by novel object recognition test. It counts as functional, organism-based. The method in brief: (§3)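 SAMP8 mice were dosed orally once daily for 4 weeks at 2 mg kg⁻¹ day⁻¹; controls received vehicle. In the novel object recognition test, a familiarization phase preceded testing for short-term and long-term working memory. The discrimination index scores the ability to distinguish a known from a new object. Values are mean ± SEM.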

Series [10] concerns Mus musculus. Kind of series: Antialzheimer activity against SAMP8 mouse assessed as increase in hippocampal sAPPalpha levels at 2 mg/kg, po measured after 4 weeks by Western blot analysis. In kind it is functional, organism-based. The essentials:
as §1

For series [11], the system named is Mus musculus. Kind of series: Cognitive enhancement effect […] of SAMP8 mouse assessed as increase in novelty discrimination index at 2 mg/kg, po administered 4 weeks by Novel object recognition test. It counts as functional, organism-based. The method in brief:
as §3

Series [12] relates to Mus musculus. Briefly: Antineuroinflammatory activity in SAMP8 mouse assessed as increase in synaptophysin expression in hippocampus tissue at 2 mg/kg, po measured after 4 weeks by Western blot analysis. In kind it is functional, organism-based. The essentials: as §1
The subject of series [13] is Mus musculus. Briefly: Cognitive enhancing effect in SAMP8 mouse assessed as improvement of long term memory by measuring increased discrimination index at 2 mg/kg, po administered for 4 weeks by novel object recognition test. It counts as functional, organism-based. The method in brief:
as §3

Active and inactive are the calls of the source. The calls are words filed in the database; no cut-off is given here.

In general, inhibition refers to the change of the read-out against control, counted positive when it falls.

Chain of Cholinesterase (Homo sapiens) (P06276 whole entry): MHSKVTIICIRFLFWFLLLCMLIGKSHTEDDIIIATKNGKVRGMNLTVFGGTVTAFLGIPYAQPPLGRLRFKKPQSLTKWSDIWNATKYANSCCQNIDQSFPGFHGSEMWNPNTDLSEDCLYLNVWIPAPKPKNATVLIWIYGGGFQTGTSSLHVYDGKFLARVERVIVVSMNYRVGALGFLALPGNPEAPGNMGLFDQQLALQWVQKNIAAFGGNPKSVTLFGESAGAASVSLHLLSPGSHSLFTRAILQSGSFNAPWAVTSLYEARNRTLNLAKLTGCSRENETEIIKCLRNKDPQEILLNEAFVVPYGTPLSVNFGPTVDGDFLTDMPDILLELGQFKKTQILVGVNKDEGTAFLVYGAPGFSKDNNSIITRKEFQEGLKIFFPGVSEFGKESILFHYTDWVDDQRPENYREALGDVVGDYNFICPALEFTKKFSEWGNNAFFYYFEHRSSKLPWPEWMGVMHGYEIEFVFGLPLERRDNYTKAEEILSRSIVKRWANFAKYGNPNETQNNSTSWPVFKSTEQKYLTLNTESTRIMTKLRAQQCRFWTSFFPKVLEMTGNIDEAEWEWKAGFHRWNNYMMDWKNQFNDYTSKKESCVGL

Regarding `O=C(Nc1ccc(OC(F)(F)F)cc1)NC1CCN(C(=O)CCNc2c3c(nc4cc(Cl)ccc24)CCCC3)CC1`, in series [1], the CC50 at 24 h worked out at 92.8 µM.
Still for that read-out and setting: the figure for `CC1=C[C@@H]2Cc3nc4cc(Cl)ccc4c(NCCCCC(=O)N4CCC(NC(=O)Nc5ccc(OC(F)(F)F)cc5)CC4)c3[C@H](C1)C2` is greater than 100 µM.
Consider `CC(=O)N1CCC(NC(=O)Nc2ccc(OC(F)(F)F)cc2)CC1`, for which the inhibition in series [2] was less than 10%.
On to `O=C(Nc1ccc(OC(F)(F)F)cc1)NC1CCN(C(=O)CCCNc2c3c(nc4cc(Cl)ccc24)CCCC3)CC1`, for which, in series [1], the CC50 at 24 h was greater than 100 µM.
With `O=C(Nc1ccc(OC(F)(F)F)cc1)NC1CCN(C(=O)CCCCNc2c3c(nc4cc(Cl)ccc24)CCCC3)CC1`, the CC50 at 24 h in [1] was greater than 100 µM. In addition, the outcome in [3], in series [4], in series [5], in [6], in series [7] and in series [8] was Active. Besides, the result in [9], in series [10], in series [11], in series [12] and in series [13] was Active.
